PPC-1+TRAIL kill – kills PPC-1 cancer cells in the presence of TRAIL. PPC-1 cells + TRAIL, ATPLite viability luminescence. cell killing (% activity), % at 4 µM or 5 µM. hit rate 0.41% among 220,000. AID 1443;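 active means cell killing above 50% in the first pass at 4 µM, then a duplicate retest at 5 µM averaging 50% or more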
TRAIL sens C8 – sensitizes caspase-8 expressing cells to TRAIL; NB7+C8 cells + TRAIL, ATPlite viability luminescence; AID 624354; inhibition (viability loss, TRAIL sensitization), % at 10 µM; hit rate 1% among 360,000;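 active means compounds causing at least 50% loss of cell viability in the single-dose screen, relative to plate controls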
FLuc inh counter – inhibits firefly luciferase, flagging false hits in luciferase inhibition screens | P08659 | ATPLite firefly luciferase biochemical luminescence, 10 min | inhibition, % at 10 µM | hit rate 1.5% among 200,000 | AID 1006;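 active means inhibition above about 50% when tested at 10 µM, limit read from the data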
Target sequence (P08659 whole entry, looked up): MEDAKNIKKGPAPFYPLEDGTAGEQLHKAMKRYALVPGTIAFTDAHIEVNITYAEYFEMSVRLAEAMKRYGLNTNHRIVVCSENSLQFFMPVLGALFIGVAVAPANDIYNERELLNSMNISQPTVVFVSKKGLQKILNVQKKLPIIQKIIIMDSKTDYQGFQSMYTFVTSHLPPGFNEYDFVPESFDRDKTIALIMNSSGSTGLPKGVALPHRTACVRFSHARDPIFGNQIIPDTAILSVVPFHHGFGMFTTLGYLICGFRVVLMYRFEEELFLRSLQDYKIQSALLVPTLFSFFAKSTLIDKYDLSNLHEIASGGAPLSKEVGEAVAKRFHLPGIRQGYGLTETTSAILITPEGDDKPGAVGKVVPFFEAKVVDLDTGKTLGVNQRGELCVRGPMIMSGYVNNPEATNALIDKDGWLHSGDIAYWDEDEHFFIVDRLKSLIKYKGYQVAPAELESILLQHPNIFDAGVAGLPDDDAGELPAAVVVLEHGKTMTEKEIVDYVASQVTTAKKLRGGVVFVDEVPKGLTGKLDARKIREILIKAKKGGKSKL
FLuc act counter – affects firefly luciferase, flagging false hits in luciferase stimulation screens; ATPlite luciferase biochemical, luminescence, 10 min; 0 = ATP-free wells, 1 = DMSO control; activation factor at 10 µM; 200,000 tested, under 10 active; AID 1027;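 active means luciferase activation factor, scaled between plate controls, of at least 2 with compound at 10 µM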
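test system = cell-free luciferase reagent | medium = PBS as buffer for the ATP substrate | dosing = test compounds dosed from 2 mM stocks in 100% DMSO | incubation = 10 min at ambient temperature | detection = luminescence measurement of luciferase light output | benchmarks = low control with PBS replacing ATP, high control enzyme plus ATP without compound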
Of the large screens only hits and unclear results are named; the others gave an inactive call. Only some compounds are listed: those with a hit (about 1.6% of all), similar ones and a draw of the others.

Nc1ncncc1-c1ccc2ccccc2c1	none (no result: FLuc inh counter, FLuc act counter)
CCOC(=O)C1(CCOC)CCN(C(=O)c2ccc(CSC)o2)CC1	none (no result: PPC-1+TRAIL kill, FLuc inh counter, FLuc act counter)
COC(=O)c1sccc1NC(=O)Nc1cccc(F)c1	none
COc1ccc(/C=C/c2nc3ccccc3c(=O)o2)cc1	TRAIL sens C8 74.8 (no result: PPC-1+TRAIL kill, FLuc inh counter, FLuc act counter)
COc1ccc(Cl)cc1C(=O)O/N=C(\N)c1ccccn1	none (no result: PPC-1+TRAIL kill, FLuc inh counter, FLuc act counter)
O=C(Nc1cc(S(=O)(=O)N2CCOCC2)ccc1N1CCOCC1)c1ccc([N+](=O)[O-])s1	TRAIL sens C8 53.1 (no result: PPC-1+TRAIL kill, FLuc inh counter, FLuc act counter)
Nc1c2c(nc3sc4c(c13)CCCCC4)CCCCC2	TRAIL sens C8 65.0, FLuc inh counter 61.9
COc1cccc2c1cc1c(=O)n(CC(=O)NCCCN3CCCCC3)nc(C)n12	none (no result: PPC-1+TRAIL kill, FLuc inh counter, FLuc act counter)
CCOc1ccc(NC2=CC(=O)C(=O)c3ccccc32)cc1	TRAIL sens C8 74.1 (no result: PPC-1+TRAIL kill, FLuc inh counter, FLuc act counter)
O=S(=O)(c1ccc(Br)cc1)N1CCN(c2ccc3nnc(-c4ccccc4)n3n2)CC1	TRAIL sens C8 50.9
COc1ccc(-c2cn3c(C)c(C(=O)Nc4cccc(NC(C)=O)c4)sc3n2)cc1	TRAIL sens C8 69.1
Cn1cccc1C(=O)C(=O)Nc1ccccc1	FLuc inh counter 52.5
c1ccc(OCCSc2nnc3sc4ccccc4n23)cc1	FLuc inh counter 79.5
c1ccc(CNc2nc(NCC3CC3)nc3cc(-c4ccccc4)sc23)cc1	TRAIL sens C8 54.9 (no result: PPC-1+TRAIL kill, FLuc inh counter, FLuc act counter)
Cc1ccc2nc(-c3ccc(NC(=O)C(C)N4C(=O)c5ccccc5C4=O)cc3)sc2c1 (centres undefined)	none
CC(=O)Nc1ccc2c(c1)C(=O)c1ccc(Cl)cc1-2	none (no result: PPC-1+TRAIL kill, FLuc inh counter, FLuc act counter)
CCc1ccc(-c2cc(C(=O)N/N=C/c3c[nH]c4ccccc34)[nH]n2)cc1	TRAIL sens C8 59.5
O=C(CCN1C(=O)c2ccccc2C1=O)Nc1nc2ccccc2s1	none
Cc1ccc(NC(=O)NNC(=O)Cn2nc(-c3ccccc3)c(-c3ccccc3)c(C#N)c2=O)cc1	none
COc1ccc(CNC(=O)CN(Cc2ccco2)C(=O)CCC(=O)Nc2ccccn2)cc1	none (no result: PPC-1+TRAIL kill, FLuc inh counter, FLuc act counter)
CCS(=O)(=O)Nc1ccc(-c2nc3cccnc3s2)cc1	FLuc inh counter 67.2
CCNc1nc(N)nc(-c2cc(Cl)ccc2O)n1	FLuc inh counter 62.8
O=C(CCN1C(=O)c2ccccc2C1=O)Nc1ccc(-c2nc3ccccc3s2)cc1	TRAIL sens C8 69
ON=Cc1ccnc2ccccc12	none (no result: PPC-1+TRAIL kill, FLuc inh counter, FLuc act counter)
N/C(=N\N=C\c1ccc(O)c(O)c1)c1nonc1N	none (no result: FLuc inh counter, FLuc act counter)
O=C(COc1ccc2ccccc2c1Br)Nc1ncn[nH]1	TRAIL sens C8 62.1
COc1ccc(-c2cnnc(N/N=C/c3ccc(OC)c(OC)c3)n2)cc1	none
Cc1cc2[nH]c3c4ccccc4nc(C)c3c2cc1C	TRAIL sens C8 82.7 (no result: PPC-1+TRAIL kill, FLuc inh counter, FLuc act counter)
NC(=O)c1ccc[n+]([C@H]2O[C@@H](COP(=O)([O-])OP(=O)(O)OC[C@H]3O[C@@H](n4cnc5c(N)ncnc54)[C@H](O)[C@@H]3O)[C@H](O)[C@@H]2O)c1	none (no result: PPC-1+TRAIL kill, FLuc inh counter, FLuc act counter)
O=C(N/N=C/c1cccc(OC(=O)c2cccc(Br)c2)c1)c1ccncc1	none (no result: PPC-1+TRAIL kill, FLuc inh counter, FLuc act counter)
COc1cc(Cl)c(NC2=CC(=O)C(=O)c3ccccc32)c(OC)c1	TRAIL sens C8 86.6 (no result: PPC-1+TRAIL kill, FLuc inh counter, FLuc act counter)
COc1cc(/C=C/C(=O)OCN2C(=O)c3ccccc3C2=O)ccc1OC(F)F	none (no result: PPC-1+TRAIL kill, FLuc inh counter, FLuc act counter)
O=C(c1cc(-c2ccc3c(c2)OCO3)on1)N1CCOCC1	FLuc inh counter 69.7
O=C(Nc1cc(S(=O)(=O)N2CCOCC2)ccc1N1CCOCC1)c1ccccc1[N+](=O)[O-]	none (no result: PPC-1+TRAIL kill, FLuc inh counter, FLuc act counter)
O=C(CN1C(=O)/C(=C/c2ccc(Cl)cc2)SC1=S)NC1C=CS(=O)(=O)C1 (centres undefined)	none (no result: PPC-1+TRAIL kill, FLuc inh counter, FLuc act counter)
O=C(CN1C(=O)NC2(CCc3ccccc32)C1=O)NCc1cccc(C(F)(F)F)c1 (centres undefined)	none (no result: PPC-1+TRAIL kill, FLuc inh counter, FLuc act counter)
COc1ccccc1/C=C/c1nc2ccccc2c(=O)o1	none (no result: PPC-1+TRAIL kill, FLuc inh counter, FLuc act counter)
FC(F)(F)c1ccc(-c2nc3ccccc3s2)cc1	none (no result: PPC-1+TRAIL kill, FLuc inh counter, FLuc act counter)
O=C1Nc2ccccc2N(C(=O)c2ccc(-c3ccccc3)cc2)C1c1nc2ccccc2[nH]1 (centres undefined)	TRAIL sens C8 73.6 (no result: PPC-1+TRAIL kill, FLuc inh counter, FLuc act counter)
Cc1cccc2cc(-c3nc4ccc(C(=O)O)cc4[nH]3)c(=O)oc12	TRAIL sens C8 54 (no result: PPC-1+TRAIL kill, FLuc inh counter, FLuc act counter)
O=C(Nc1ccc(-c2nnn(CC(=O)N3CCN(C(=O)c4ccco4)CC3)n2)cc1)c1ccccc1F	FLuc inh counter 55.7 (no result: TRAIL sens C8)
O=C(/C=C/c1ccc(Cl)cc1)c1ccc([N+](=O)[O-])o1	TRAIL sens C8 59.8 (no result: PPC-1+TRAIL kill, FLuc inh counter, FLuc act counter)
C#Cc1ccccc1OCCCN1CCC(C(O)(c2ccccc2)c2ccccc2)CC1	TRAIL sens C8 92.9 (no result: PPC-1+TRAIL kill, FLuc inh counter, FLuc act counter)
Cc1ccc2nc(-c3ccc(NC(=O)CCN4C(=O)c5ccccc5C4=O)cc3)sc2c1	TRAIL sens C8 83, FLuc inh counter 68
c1ccc(OCCn2c(-c3ccco3)nc3ccccc32)cc1	none
CC1CCN(c2ccc(-c3cccs3)nn2)CC1	TRAIL sens C8 97 (no result: PPC-1+TRAIL kill, FLuc inh counter, FLuc act counter)

Bioassay records: PubChem, Sanford-Burnham Center for Chemical Genomics
